This is a sample that favours compounds with a hit; in the whole collection about 5.1% have one here.
STAT3 inh = STAT3 signaling inhibition. inhibition, % at 5.5 µM. U3A cells, IL-6 STAT3-luciferase reporter, luminescence; host cell line lacks STAT1. hit rate 0.89% among 190,000. AID 862;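 active = inhibition above the mean inhibition across all screened compounds plus 3 SD, cut at about 44% in these data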;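 also: 0% = DMSO only wells and 100% = 100 µM nifuroxazide control wells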
STAT1 inh = reduces IFN-gamma driven STAT1 reporter signal | hit rate 0.35% among 200,000 | NIH 3T3 STAT1-luciferase reporter, luminescence | inhibition, % at 5.5 µM;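 active = inhibition above a set limit, the mean inhibition across all tested compounds plus 3 SD, cut at about 34% in these data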;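 also: 0% = IFN-gamma with DMSO and 100% = IFN-gamma with 300 µM nifuroxazide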
APP 5'UTR act = APP 5'UTR luciferase reporter activation. SH-SY5Y APP 5'UTR luciferase reporter, luminescence; zero percent = DMSO vehicle wells. activation, % at 2 µM. hit rate 1% among 190,000. AID 1276;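 active = activation above a set limit, based on mean plus 3 SD of controls, cut at about 140% in these data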
NF-kB expr up = NF-kB expression increase, human neuronal cells. fold change at 12.5 µM. hit rate 1.6% among 190,000. NF-kB reporter expression; hits give high values. AID 1239; in the data active = fold change above about 3.3
STAT3 act = increases IL-6 driven STAT3 reporter signal; U3A cells, IL-6 STAT3-luciferase reporter, luminescence; 100% = signal with IL-6 EC80 alone; activation (% of control), % at 5.6 µM; hit rate 0.91% among 190,000; AID 871;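 active = activation above the screen-wide mean of compound activation plus 3 SD, cut at about 130% in these data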;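 also: 0% = background luminescence of wells with medium and substrate only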
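System – human U3A cells carrying STAT3-luciferase construct · Probe or stimulus – Interleukin-6, 33 ng/mL · Schedule – compound 1 h, then IL-6 6 h at 37 °C · Signal – luminescence from STAT3-driven luciferase reporter · Evaluation – percent of IL-6-only median luminescence · Benchmarks – IL-6-only high control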
STAT1 activator = STAT1 signaling activation | NIH 3T3 STAT1-luciferase reporter, IFN-gamma, luminescence; 100% = IFN-gamma alone, no compound | activation (% of control), % at 5.5 µM | hit rate 2.6% among 200,000 | AID 932;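 active = activation above the screen-wide mean activation plus 3 SD, cut at about 130% in these data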;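 also: raw ratio to IFN-gamma control signal so 100% means no change and 0% no light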
STAT1 act conf = confirmation of STAT1 signaling activators; shares compounds with STAT1 activator; hit rate 97% among 1,200; NIH 3T3 STAT1-luciferase reporter, IFN-gamma potentiation, luminescence; 100% = IFN-gamma EC80 alone, no compound; activation (% of control), % at 5.7 µM;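 active = activation above a set limit carried over from the earlier primary STAT1 screen, cut at about 140% in these data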;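 also: simple ratio to median IFN-gamma plus DMSO wells so 0% means no light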
NFkB act = counter-screen for STAT1 activators: NF-kappaB activation. hit rate 43% among 1,200. shares compounds with STAT1 activator. activation (% of control), % at 5.7 µM. HEK293T NF-kB luciferase reporter, TNF-alpha stimulated, luminescence; 100% = TNF-alpha with vehicle only;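 active = activation above the mean of solvent-only control wells plus 3 SD, set per campaign, cut at about 130% in these data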;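 also: TNF-alpha given at a submaximal dose yielding about 80% of full reporter signal; values are well signal over median control so 100% means no change and 0% no light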
STAT3 act STAT1c = human STAT3 activation in STAT1 activator counter-screen; shares compounds with STAT1 activator; U3A cells STAT3-luciferase reporter, IL-6, luminescence; cells lack STAT1; 100 = IL-6 alone, no compound effect; activation (% of control), % at 5.7 µM; hit rate 46% among 1,200; AID 1316;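 active = activation above the solvent-only control well mean plus 3 SD, set per plate batch, cut at about 110% in these data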;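 also: 0% = no luminescence and 100% = median IL-6 plus DMSO wells; higher means more STAT3 reporter activation so hits are non-selective activators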
The depositor's hits bear a star; . = no result shown.

SMILES	STAT3 inh	STAT1 inh	APP 5'UTR act	NF-kB expr up	STAT3 act	STAT1 activator	STAT1 act conf	NFkB act	STAT3 act STAT1c
O=[N+]([O-])c1ccc2nc(-c3ccc(Cl)cc3)[nH]c2c1	-14	-55	156*	1.1	109	155*	206*	133	102
Cc1sc(NC(=O)c2oc3ccccc3c2C)c(C#N)c1C	6	0	15	1.4	96	102	.	.	.
O=C(O)c1ccccc1Nc1ccccc1C(=O)O	4	1	-2	1.1	100	99	.	.	.
CCc1nnc(NC(=O)c2ccc3ccccc3n2)s1	-22	-56	103	3.8*	127	153*	176*	120	157*
Cc1nc2ccc(-c3nc4ccccc4o3)cc2[nH]1	36	-104	143*	7*	72	195*	232*	121	98
Cc1cc(C(=O)CSc2nc3ccccc3[nH]2)c(C)n1Cc1ccco1	38	-73	214*	1.1	67	165*	209*	114	81
CCOC(=O)Cn1cnc2c(cnn2-c2ccc(Cl)cc2)c1=O	9	-6	-5	1.6	95	106	.	.	.
COc1ccc2c(c1OC)C(=O)OC2Nc1nc(-c2ccc(-c3ccccc3)cc2)cs1 (centres undefined)	-7	-91	179*	11*	104	181*	232*	135*	98
CCC(C(=O)NCc1ccccc1OC)n1nc(C)n2c(cc3occc32)c1=O (centres undefined)	2	8	-6	0.88	96	93	.	.	.
O=C(c1cccnc1)C1CCCN(Cc2nc(Cc3ccccc3)no2)C1 (centres undefined)	2	9	-1	0.95	103	90	.	.	.
COc1ccccc1/C=N\N=C(\N)c1ccccn1	11	-70	57	2.7	94	162*	190*	124	108
O=C(c1cc(COc2c(F)cccc2F)on1)N1CCC(c2ccccc2Cl)C1 (centres undefined)	-7	-25	22	1.9	112	120	.	.	.
COc1ccc2c(c1)oc(=O)c1cc(OC)ccc12	.	-60	83	2.4	.	153*	152*	124	103
COc1ccc(C(=O)NCC(=O)OCC(=O)NCc2cccs2)cc1	-1	-6	19	1	105	106	.	.	.
CCCc1ccc(OCc2ccc(C(=O)NCc3cccnc3)o2)c(OC)c1	-4	0	4	1.6	106	99	.	.	.
CCc1ccc(NC(=O)N2CCC(c3ccccc3)C2)cc1 (centres undefined)	7	-66	164*	4.3*	99	161*	182*	133	109
CCOC(=O)C1(CCCc2ccccc2)CCN(C(=O)CCn2cncn2)CC1	4	-10	16	0.71	99	108	.	.	.
O=C(NCc1ccccc1)c1c[nH]c2cc3c(cc2c1=O)OCCO3	-14	-84	89	3.5*	115	178*	190*	140*	126*
CCn1c(C)cc(/C=C2/NC(=O)N(c3ccccc3)C2=O)c1C	0	-78	89	0.95	101	168*	187*	139*	103
N#CC1=C2SC=C(c3ccc(Br)cc3)N2CCCC1=O	13	-64	176*	6.8*	91	157*	194*	147*	102
CC(=O)c1ccc(NCC2COc3ccccc3O2)c([N+](=O)[O-])c1 (centres undefined)	-24	-67	145*	3.1	124	159*	229*	140*	220*
Nc1ccc(-c2nc3ccccc3[nH]2)cc1	2	-23	58	2	102	121	.	.	.
COc1cc2[nH]c(-c3ccc(C)cc3)cc(=O)c2cc1OC	-11	-8	12	1.1	107	107	.	.	.

Source: PubChem BioAssay (several laboratories)
